High-throughput results: PubChem, Broad Institute
GSIS activator: GLuc luminescence reporter in INS-1E cells, primary screen for activators of glucose-dependent secretion of insulin; AID 743287; 370,000 tested, 0.61% active; INS-1E GLuc reporter insulin secretion, 2-3 h; activation, % at 16.6 µM;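 active = lowest replicate activation of at least 40%, so every replicate reaches that level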
EWS-Fli inh: EWS/Fli transcriptional activity inhibition. A673 NR0B1-luciferase reporter, viability-normalised. inhibition, % at 12.6 µM. 350,000 tested, 0.67% active. AID 651661;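 active = mean inhibition of at least 50% after viability correction, with every replicate also passing that limit; inconclusive = mean reaches 50% but only one of two replicates passes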;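 note: firefly luciferase signal divided by Alamar Blue viability fluorescence both relative to DMSO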
AF4-AF9 inh: MLL-AF4/AF9 protein interaction inhibition; P42568; AlphaScreen, biotin-AF4 peptide binding to FLAG-AF9; inhibition, % at 10 µM; 350,000 tested, 0.47% active; AID 651704;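 active = every replicate reaching a set inhibition limit, whatever the replicate mean, cut at about 25% in these data; inconclusive = mean inhibition reaches that limit but some replicates miss it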
Target sequence (P42568 whole entry, looked up): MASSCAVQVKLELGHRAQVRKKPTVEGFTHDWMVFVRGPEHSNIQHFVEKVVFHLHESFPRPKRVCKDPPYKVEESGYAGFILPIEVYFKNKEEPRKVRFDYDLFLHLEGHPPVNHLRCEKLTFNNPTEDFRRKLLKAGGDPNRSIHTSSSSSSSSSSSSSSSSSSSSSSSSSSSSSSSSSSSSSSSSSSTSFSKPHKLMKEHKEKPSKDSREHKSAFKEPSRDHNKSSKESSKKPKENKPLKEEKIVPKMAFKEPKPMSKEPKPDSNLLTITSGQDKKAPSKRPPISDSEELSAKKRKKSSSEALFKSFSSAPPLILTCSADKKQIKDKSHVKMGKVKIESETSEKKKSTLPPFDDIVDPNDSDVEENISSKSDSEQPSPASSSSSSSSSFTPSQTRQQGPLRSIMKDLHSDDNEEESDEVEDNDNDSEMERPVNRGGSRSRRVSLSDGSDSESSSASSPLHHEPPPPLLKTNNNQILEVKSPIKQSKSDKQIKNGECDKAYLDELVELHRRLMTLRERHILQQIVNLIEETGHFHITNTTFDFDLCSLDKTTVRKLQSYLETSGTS
PGC1a acetyl inh: modulators of PGC1a acetylation; 350,000 tested, 0.17% active; inhibition, % at 15.6 µM; U2OS PGC1a acetylation, AlphaScreen anti-acetyl-lysine; with virally co-expressed GCN5 acetyltransferase;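 active = every replicate shows inhibition of at least 40%; inconclusive = mean inhibition at least 40% but some replicate below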
PAX8 reporter: PAX8 transcriptional activity inhibition. 360,000 tested, 1.2% active. inhibition, % at 12.6 µM. AID 652154. RMG-I TPO-luciferase reporter, SteadyGlo, 24 h;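 active = mean replicate inhibition at least 60% with every replicate also reaching 60%; inconclusive = only one of the two criteria is met; inactive = mean below 60% and not all replicates reaching 60%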;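 note: luciferase light reporting Pax8 driven TPO promoter activity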
Xi reactivation: reactivates the inactive X chromosome in mouse fibroblasts; XiGFP mouse fibroblasts, % GFP-positive cells imaging, 3 d; cells co-treated with 5-aza-dC sensitizer; scaled so ellipticine positive control = 100%; activation, % at 7.58 µM; 360,000 tested, 0.055% active;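 active = mean normalized replicate activation at least 10% and every replicate at or above 10%; inconclusive = only one of the two criteria met; inactive = mean below 10% and not all replicates reach 10%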
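assay system = SV40-immortalized XiGFP fibroblast cells, line 68-5-11 | buffer or medium = DMEM plus 5-aza-dC sensitizer | doses = single-point pinned compound dosing | times = 3-day compound exposure, then 15 min fixation at room temperature | benchmarks = positive control ellipticine, 6 µM final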
A number is an active result. Compounds with a hit are over-represented: about 2.1% of the library has one in this group of screens.

What do the screens show for `CC1=C(C(=O)OCc2ccc3c(c2)OCO3)C(c2ccccc2OCc2ccccc2)NC(=O)N1` (centres undefined)?
GSIS activator: inactive; PGC1a acetyl inh: inactive

What do the screens show for `Cc1ccc(OCc2nc(-c3ccc(-n4cccc4)cc3)no2)cc1C`?
GSIS activator: inactive; EWS-Fli inh: inactive; AF4-AF9 inh: 38; PGC1a acetyl inh: inactive; PAX8 reporter: inactive; Xi reactivation: inactive

How did CCc1nc2ccc(C(=O)NCCCN3CCCC3=O)cn2c1N(CCC(C)C)CCN(C)C do in these assays?
GSIS activator: 49; EWS-Fli inh: inactive; AF4-AF9 inh: inactive; PAX8 reporter: inactive; Xi reactivation: inactive

How did Cc1nc(C)c(C(=O)N/N=C/c2cc(Br)ccc2O)s1 do in these assays?
GSIS activator: inactive; EWS-Fli inh: inactive; AF4-AF9 inh: inactive; PGC1a acetyl inh: inactive; PAX8 reporter: 67; Xi reactivation: inactive

Results for CC(=O)Nc1sc(C)c(C)c1C(=O)OCC(=O)N(CC(C)C)c1c(N)n(Cc2ccccc2)c(=O)[nH]c1=O ?
GSIS activator: inactive; EWS-Fli inh: 63; AF4-AF9 inh: inactive; PGC1a acetyl inh: inactive; PAX8 reporter: inactive; Xi reactivation: inactive

What do the screens show for `COc1ccc(NC(=O)N(C)C[C@@H]2Oc3ccc(NS(=O)(=O)c4ccc(F)cc4)cc3CC(=O)N([C@H](C)CO)C[C@H]2C)cc1`?
GSIS activator: inactive; EWS-Fli inh: inactive; AF4-AF9 inh: inactive; PGC1a acetyl inh: inactive; Xi reactivation: inactive

How did C[C@@H]1CN([C@H](C)CO)C(=O)c2cc(NS(=O)(=O)c3ccc(Cl)cc3)ccc2O[C@@H](C)CCCCO[C@H]1CN(C)Cc1ccc(C(F)(F)F)cc1 do in these assays?
GSIS activator: inactive; EWS-Fli inh: 62; AF4-AF9 inh: inactive; PGC1a acetyl inh: inactive; PAX8 reporter: 99; Xi reactivation: inactive

How did Cc1ccc(S(=O)(=O)N(C)C[C@@H]2OCCCC[C@@H](C)Oc3ccc(NC(=O)Nc4c(C)noc4C)cc3C(=O)N([C@@H](C)CO)C[C@H]2C)cc1 do in these assays?
GSIS activator: inactive; EWS-Fli inh: inactive; AF4-AF9 inh: inactive; PGC1a acetyl inh: inactive; PAX8 reporter: inactive; Xi reactivation: inactive

What do the screens show for `O=C(CCCN1C(=O)/C(=C/c2ccccc2Cl)SC1=S)NNC(=O)c1ccccc1Cl`?
GSIS activator: inactive; EWS-Fli inh: 66; AF4-AF9 inh: inactive; PAX8 reporter: inactive; Xi reactivation: inactive

What do the screens show for `Cn1cccc1/C=N/NC(=O)c1cc(-c2cccs2)nc2ccccc12`?
GSIS activator: inactive; AF4-AF9 inh: 32.5; PGC1a acetyl inh: inactive; PAX8 reporter: inactive; Xi reactivation: inactive

What do the screens show for `Cc1cccc(C)c1OCC(=O)N=Nc1c(O)[nH]c2ccc(Br)cc12`?
GSIS activator: 51.2; PGC1a acetyl inh: inactive

Results for O=C(c1ccco1)N1CCN(C(=O)N2c3ccccc3Sc3ccccc32)CC1 ?
GSIS activator: inactive; EWS-Fli inh: 54; AF4-AF9 inh: inactive; PGC1a acetyl inh: inactive

How did NC(=O)COC(=O)c1cccnc1Nc1ccccc1F do in these assays?
GSIS activator: inactive; EWS-Fli inh: inactive; AF4-AF9 inh: inactive; PGC1a acetyl inh: inactive; PAX8 reporter: inactive; Xi reactivation: inactive

What do the screens show for `O=C1Nc2ccccc2Nc2ccccc21`?
GSIS activator: inactive; EWS-Fli inh: inactive; AF4-AF9 inh: inactive; PGC1a acetyl inh: inactive; PAX8 reporter: inactive; Xi reactivation: inactive

How did COc1ccc(-c2ccc(C#N)c(SCC(=O)NC3CC3)n2)cc1OC do in these assays?
EWS-Fli inh: inactive; AF4-AF9 inh: inactive; PAX8 reporter: inactive; Xi reactivation: inactive

What do the screens show for `COc1ccc(S(=O)(=O)N(C)C[C@@H]2Oc3c(NC(=O)Nc4c(C)noc4C)cccc3C(=O)N([C@H](C)CO)C[C@@H]2C)cc1`?
GSIS activator: inactive; EWS-Fli inh: inactive; PGC1a acetyl inh: inactive; Xi reactivation: inactive

Results for C[C@H](CO)N1C[C@H](C)[C@H](CN(C)Cc2ccc(-c3ccccc3)cc2)Oc2ccc(N(C)C)cc2C1=O ?
GSIS activator: inactive; EWS-Fli inh: inactive; AF4-AF9 inh: 49; PGC1a acetyl inh: inactive; PAX8 reporter: inactive; Xi reactivation: inactive

What do the screens show for `O=C(COc1ccccc1)Nc1ccccc1C(=O)NC1CC1`?
GSIS activator: 44; EWS-Fli inh: inactive; AF4-AF9 inh: inactive; PAX8 reporter: inactive; Xi reactivation: inactive

What do the screens show for `O=C(c1ccc(Br)cc1)c1cc([N+](=O)[O-])ccc1N1CCCCC1`?
PGC1a acetyl inh: inactive; PAX8 reporter: 97

How did C/C=C/c1ccc([C@@H]2[C@H](CO)N(C(=O)CN(C)C)C23CN(C(=O)C2CC2)C3)cc1 do in these assays?
GSIS activator: inactive; EWS-Fli inh: inactive; AF4-AF9 inh: inactive; Xi reactivation: inactive

Results for CCc1cnc(N2[C@@H](C#N)[C@H](c3ccc(C#CC(C)C)cc3)[C@@H]2CO)s1 ?
GSIS activator: inactive; EWS-Fli inh: inactive; AF4-AF9 inh: inactive; PGC1a acetyl inh: inactive; PAX8 reporter: inactive; Xi reactivation: inactive

Results for CCC(=O)Nc1ccc(N2CCCCC2)cc1 ?
GSIS activator: inactive; PGC1a acetyl inh: inactive

Results for Cc1ccc(-c2nnn(CC(=O)N3CCN(c4nc5ccccc5s4)CC3)n2)cc1 ?
GSIS activator: 211; PGC1a acetyl inh: inactive; PAX8 reporter: inactive

What do the screens show for `Cc1cc(C)c2c(C)nn(C3CCCCC3)c2n1`?
GSIS activator: 71.0; PGC1a acetyl inh: inactive

Results for COc1ccc(CN2[C@@H](CO)[C@@H]3c4ccccc4N(C(=O)CC(F)(F)F)C[C@@H]32)cc1 ?
GSIS activator: inactive; EWS-Fli inh: inactive; AF4-AF9 inh: inactive; PGC1a acetyl inh: inactive; PAX8 reporter: inactive; Xi reactivation: inactive

What do the screens show for `CCNc1nc(NC(C)CC)nc(ON=C(C)C)n1` (centres undefined)?
GSIS activator: 56; EWS-Fli inh: inactive; AF4-AF9 inh: inactive; PGC1a acetyl inh: inactive; PAX8 reporter: inactive; Xi reactivation: inactive

Results for Cc1cc(O)c(-c2cc(O)c(C)cc2O)cc1O ?
GSIS activator: inactive; EWS-Fli inh: 70; AF4-AF9 inh: inactive; PGC1a acetyl inh: inactive; PAX8 reporter: inconclusive; Xi reactivation: inactive

How did C[C@H]1CCCCO[C@H](CN(C)C)[C@@H](C)CN([C@@H](C)CO)C(=O)c2cc(NS(=O)(=O)c3cn(C)cn3)ccc2O1 do in these assays?
GSIS activator: inactive; AF4-AF9 inh: inactive; PGC1a acetyl inh: inactive; PAX8 reporter: inactive; Xi reactivation: inactive

Results for O=C(Nc1ccc2c(c1)OCO2)N[C@H]1CC[C@H](CCNC(=O)C2CCOCC2)O[C@@H]1CO ?
GSIS activator: inactive; EWS-Fli inh: inactive; AF4-AF9 inh: inactive; PGC1a acetyl inh: inactive; Xi reactivation: inactive

What do the screens show for `COc1ccc(S(=O)(=O)N(C)C[C@H]2Oc3ccc(NC(=O)Cn4cnnn4)cc3CC(=O)N([C@@H](C)CO)C[C@H]2C)cc1`?
GSIS activator: inactive; EWS-Fli inh: inactive; AF4-AF9 inh: inactive; PGC1a acetyl inh: inactive; Xi reactivation: inactive
